TRPC6 inhibitor: mouse TRPC6 channel inhibitors, primary screen, cell-based, HEK293, membrane potential dye; ACh-evoked depolarization; stronger effect = lower value; B-score at 10 µM; 310,000 tested, 1.1% active; AID 2553, 2010;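 active means B-score under library mean minus 3 SD, initial fluorescence not abnormally high, positive integrated signal ratio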;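 further: B-score derived from integrated fluorescence ratio over the kinetic read; more negative B-score means stronger inhibition of depolarization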
TRPC4 PAM: positive allosteric modulators of TRPC4, primary screen, cell-based, mouse TRPC4beta, HEK293 mu-opioid, Fluo-4 calcium; DAMGO EC20, Fluo-4 Ca2+ flux; stronger effect = higher value; B-score at 10 µM; Short transient receptor potential channel 4 (Mus musculus), Q9QUQ5; 310,000 tested, 0.42% active; AID 2227, 2009;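 active means B-score of calcium response area above 5 SD of library B-scores, with initial fluorescence ratio within 5 SD of library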;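 further: B-score of integrated fluorescence ratio over time as area under calcium response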
TRPC6 activator: mouse TRPC6 channel activators, primary screen, cell-based, HEK293, membrane potential dye | AID 2550, 2010 | HEK293-TRPC6 membrane potential dye fluorescence; stronger effect = higher value | 310,000 tested, 0.13% active | B-score at 10 µM | Short transient receptor potential channel 6 (Mus musculus), Q61143;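 active means B-score of the integrated fluorescence ratio above library mean plus 3 SD, and starting fluorescence ratio within library mean plus 5 SD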;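 further: higher score means more depolarization so channel activation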
TRPC4 act: activators of mouse TRPC4 channel, primary screen, Fluo4 calcium, HEK293 TRPC4beta/mu-opioid cells; Short transient receptor potential channel 4 (Mus musculus), Q9QUQ5; Fluo4 calcium fluorescence; stronger effect = higher value; B-score at 10 µM; 310,000 tested, 0.49% active;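 active means B-score above 5 SD of library B-scores, and initial fluorescence ratio not above library mean plus 5 SD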;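 further: positive B-score marks a calcium rise read as TRPC4 activation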
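Material: TRPC4beta and mu-opioid receptor HEK293 stable cells | Incubation: 45 min room-temperature Fluo4 loading, 110 s read | Detection: Kinetic Fluo4 calcium fluorescence | Measure: Integrated baseline-normalised fluorescence ratio, converted to per-well B score | Benchmarks: Low control buffer alone, high control maximal DAMGO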
TRPC4 inh: inhibitors of mouse TRPC4 channel, primary screen, Fluo4 calcium, HEK293 TRPC4beta/mu-opioid cells. Short transient receptor potential channel 4 (Mus musculus), Q9QUQ5. DAMGO-evoked Fluo4 calcium flux; stronger effect = lower value. B-score at 10 µM. 300,000 tested, 0.39% active. AID 2247, 2010;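 active means B-score over 3 SD under the library average, no early fluorescence shift, positive overall ratio signal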
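Assay system: HEK293 cells with stable TRPC4beta plus mu-opioid receptor expression. Dosing: single dose. Measured by: Fluo4 Ca2+ flux fluorescence. Also added: DAMGO in two steps, submaximal then maximal. Read-out: B score from integrated Fluo4 fluorescence ratio.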
Pemphigus Ab inh: inhibitors of pemphigus antibody binding to DSG3, primary screen, biochemical, bead-based, flow cytometry, scFv-GFP. Desmoglein-3 (Homo sapiens), P32926. 310,000 tested, 0.48% active. binding (percent of control), % at 10 µM. AID 588358, 2011. DSG3-coupled beads, scFv-anti-DSG3-GFP binding; stronger effect = lower value;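 active means binding more than 3 SD below its plate's average and above zero; inconclusive means below that plate limit but binding exactly zero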;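 further: hits lower antibody fragment binding to DSG3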
* marks the source's active call; other numbers are inactive results; i = inactive; u = inconclusive; x = no result given. Only some compounds are listed: those with a hit (about 2.5% of all), similar ones and a draw of the others.

SMILES	TRPC6 inhibitor	TRPC4 PAM	TRPC6 activator	TRPC4 act	TRPC4 inh	Pemphigus Ab inh
Cc1ccccc1NC(=S)NCC(c1cccnc1)N(C)C (configuration not stated)	i	i	i	136*	i	96
CC(O)[C@H]1CNCCN1CCc1cc(C(F)(F)F)cc(C(F)(F)F)c1 (some centres not stated)	i	i	i	i	i	119
COc1cc(C2CC(=O)Oc3c(C(CCN4CCCC(C)C4)c4ccc(N(C)C)cc4)c(OC)cc(OC)c32)cc(OC)c1OC (configuration not stated)	i	i	i	i	i	108
CCOC(=O)C1(CCOc2ccccc2)CCN(Cc2ccc(O)cc2)CC1	i	i	i	i	i	123
Cc1cc(C)c2c(=O)n(CC(=O)Nc3cccc(Cl)c3C)sc2n1	i	16*	i	i	i	84
Cc1cc(O)c2c(c1O)C(=O)[C@]13C(=C2O)C(=O)[C@@H]2[C@@H](O)[C@H]1[C@@H]1[C@H](O)[C@H]3C(=O)C3=C(O)c4c(O)cc(C)c(O)c4C(=O)[C@]312	x	x	x	x	x	-15*
Fc1cccc(CN2CCN(Cc3nc(-c4cnccn4)no3)CC2)c1	i	i	i	i	i	-16*
CC(=C/c1ccccc1)/C=N/n1c(-c2ccncc2)n[nH]c1=S	i	15*	i	i	i	106
O=C1NCN(c2ccccc2)C12CCN(CCCC(c1ccc(F)cc1)c1ccc(F)cc1)CC2	i	i	i	116*	i	x
COc1ccccc1Nc1ccc(N)cc1	i	i	i	i	i	39*
COc1ccc(OC[C@@H](O)CNC(=O)c2cccc3c2C(=O)c2ccc(-c4ccc(F)cc4OCc4ccccc4)cc2S3(=O)=O)cc1	x	x	x	x	x	60*
O=C(Nc1cccc(-c2ccc(F)cc2)c1)C1CCCN(C(=O)c2cscn2)C1 (configuration not stated)	i	i	i	i	i	108
Fc1ccc(-n2cc(CNCCc3cccnc3)c(-c3ccccc3Cl)n2)cc1	i	i	i	124*	i	x
CC(Cl)C(=O)NC(=O)NC12CC3CC(CC(C3)C1)C2 (configuration not stated)	i	i	i	i	i	102
CN(CC1CCCN(CCc2ccccc2F)C1)C(=O)c1ccoc1 (configuration not stated)	i	i	i	i	i	99
N#Cc1c(-c2ccccc2)nc(SCC(=O)Nc2ccccc2)[nH]c1=O	x	x	x	x	x	103
O=C(O)CN(c1ccccc1)S(=O)(=O)c1cc(C(F)(F)F)cc(C(F)(F)F)c1	i	i	i	i	i	111
Cc1ccc(C(=O)NC(=S)Nc2cccc3nsnc23)cc1	i	i	i	i	i	87
Cc1ccc(NS(=O)(=O)c2ccc(C(=O)N3CC(C)OC(C)C3)cc2)cc1 (configuration not stated)	i	i	i	53*	i	104
O=C(O)c1cc(-c2cccc([N+](=O)[O-])c2)nc2ccccc12	i	i	i	i	i	94
CCN(C(=O)c1nn(-c2ccc(OC)cc2)c(=O)c2c1c1ccccc1n2C)c1ccc(OC)cc1	i	i	i	i	i	94
COc1cc(OC)c(OC)cc1CN(C)CCc1ccccn1	i	i	i	64*	i	117
CN(CCCNC(=O)CCCOc1cc(=O)n(C)c2ccccc12)Cc1ccccc1	i	19*	i	i	i	163
CC(C)CN(CC(C)C)S(=O)(=O)N1CCC(C(=O)NCc2ccco2)CC1	i	i	i	i	i	100
CCCCCOc1ccc2oc(=O)c3c(c2c1)CCCN3C(=O)CN1CCCC(C(=O)OCC)C1 (configuration not stated)	i	33*	i	i	i	102
SMILES	TRPC6 inhibitor	TRPC4 PAM	TRPC6 activator	TRPC4 act	TRPC4 inh	Pemphigus Ab inh
CC(=O)Nc1ccc(-c2cc(-c3ccccc3)nc(-c3ccccc3)n2)cc1	i	i	i	i	i	-15*
CC(=O)c1ccc(NC(=O)C(C)OC(=O)/C=C/c2ccco2)cc1 (configuration not stated)	x	x	x	x	x	117
O=C(COc1ccccc1)Nc1ccc(-c2ccc(N3CCOCC3)nn2)cc1	i	i	i	i	i	94
C=CCNc1nc(-c2cccc(OC)c2O)nc2ccccc12	i	i	i	i	i	92*
Cc1ccc(C(=O)NC(=S)Nc2c(C)ccc3nsnc23)cc1	i	i	i	i	-5*	101
Cc1ccc(N(Cc2ccccc2)C(=O)c2cc(S(=O)(=O)N3CCOCC3)ccc2Cl)cc1	i	10*	i	i	i	108
CN(C(=O)c1cccc(NC(=O)Cc2ccc(NC(=O)C3CCN(C(=O)C4CC4)CC3)cc2)c1)C1CCCC1	x	x	x	x	x	105
CC(=O)c1ccc(NC(=O)Nc2cccnc2)cc1	i	i	i	i	i	100
O=C(O)C1CCC(CNS(=O)(=O)c2ccccc2)CC1 (configuration not stated)	i	i	i	i	i	94
O=C(N/N=C/c1ccc(OC(=O)c2ccc([N+](=O)[O-])cc2)cc1)c1cccnc1	i	i	i	i	i	8.2*
Cc1ccc(S(=O)(=O)Nc2cccc(C(=O)NCC(c3ccco3)N3CCCCC3)c2)cc1F (configuration not stated)	i	i	i	i	-9*	103
O=C(N/N=C/c1ccc([N+](=O)[O-])s1)c1ccccc1Br	i	i	i	i	i	95
Cc1cc2nc3c(=O)[nH]c(=O)[nH]c3nc2c([N+](=O)[O-])c1N	x	x	x	x	x	35*
CC(=O)OCCc1[nH]c2ccccc2c1C	i	i	i	i	i	97
COC(=O)c1cc(NC(=O)COC(=O)CCc2nc3ccccc3c(=O)[nH]2)cc(C(=O)OC)c1	x	x	x	x	x	65*
O=C(O)Cc1cn(-c2ccccc2)nc1-c1ccccc1	i	i	i	i	i	112

Screening results from PubChem BioAssay.
